CaV13 ICDI inh: Disruptors of the CACNA1D IQ motif to Ca2+-dependent inactivation inhibitor domain association, primary screening, Förster resonance energy transfer in intact living …. hit rate 0.098% among 340,000. inhibition, % at 12.3 µM. HEK cells, CFP/YFP FRET ICDI-IQ, plate reader, 10 min; percent FRET-ratio fall versus neutral wells;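 active = mean replicate inhibition of at least 30% and at least 1% of replicates passing that level; inconclusive = only one of the two criteria is met; inactive = neither criterion is met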
NTR1 ag: activates human neurotensin receptor 1; NTR1-U2OS beta-arrestin-GFP spot imaging, agonist mode; AID 493036; hit rate 0.17% among 330,000; activation, % at 20 µM;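 active = activation at or above 40% of the spot to cytoplasm intensity ratio, with at least 20 cells analyzed; inconclusive = wells under 20 cells, flagged as cytotoxic or low count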
Target sequence (P30989 whole entry, looked up): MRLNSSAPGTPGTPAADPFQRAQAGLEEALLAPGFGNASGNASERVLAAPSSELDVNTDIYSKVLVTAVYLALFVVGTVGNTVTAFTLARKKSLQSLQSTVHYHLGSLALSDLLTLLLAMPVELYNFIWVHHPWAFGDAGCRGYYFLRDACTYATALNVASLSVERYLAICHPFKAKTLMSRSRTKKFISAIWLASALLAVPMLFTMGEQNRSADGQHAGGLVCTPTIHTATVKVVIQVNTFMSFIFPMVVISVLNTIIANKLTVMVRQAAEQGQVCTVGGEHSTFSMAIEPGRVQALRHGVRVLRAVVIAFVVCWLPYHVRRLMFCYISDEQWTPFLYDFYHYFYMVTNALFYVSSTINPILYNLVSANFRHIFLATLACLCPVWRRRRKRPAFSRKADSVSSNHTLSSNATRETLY
SR-BI uptake up: activators of SR-BI mediated HDL lipid uptake. CHO ldlA[mSR-BI] cells, DiI-HDL uptake fluorescence, 3 h; 100 = double the neutral-control signal. activation, % at 12.5 µM. hit rate 0.096% among 320,000;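 active = mean replicate activation of at least 60% and every replicate at or above 60%; inconclusive = mean or all-replicate condition met, but not both; inactive = mean below 60% and not all replicates reaching 60%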
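Test system: SR-BI-overexpressing, LDLR-lacking CHO cells. Measured by: DiI fluorescence, bottom read. Medium: Ham's F12 with 0.5% BSA, HEPES 25 mM, pH 7.4. Timing: 3 h uptake period with compound, 37 °C.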
V-ATPase pH: regulators of yeast V-ATPase proton transport; response, % at 10 µM; AID 504577; hit rate 0.37% among 350,000; S. cerevisiae, pHLuorin cytosolic pH fluorescence; in the data active = response mostly above about 7.3%, no sharp cut-off; inactive = mostly below about 5.4%; note: actives read high
SR-BI DiI inh: mouse SR-BI HDL lipid transfer inhibition. Q61009. ldlA[mSR-BI] CHO cells, DiI-HDL uptake fluorescence, 3 h. inhibition, % at 12.5 µM. hit rate 0.96% among 320,000;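 active = mean replicate inhibition of at least 70% and a set share of replicates each scoring 70 or more; inconclusive = meets just one of the two criteria; inactive = fails both criteria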
Vif inh: inhibitors of HIV Vif; HEK293T cells, Vif self-association by quenched fluorescence, imaging, 24 h; hit rate 0.35% among 340,000; inhibition, % at 7.49 µM; in the data active = inhibition above about 50%, passing the limit was not always enough; inconclusive = no clear call, values can overlap the other calls; inactive = below about 31%
Large screens that a line does not name were inactive. This is a sample that favours compounds with a hit; in the whole collection about 1.7% have one here.

C#C[C@]1(O)CCC2C3CCC4=Cc5oncc5CC4(C)C3CCC21C (stereo not given in full)	none
CCN(CC(=O)NC1CCS(=O)(=O)C1)C(C)C(=O)Nc1ccc(F)cc1 (stereo not given)	none
CCOC(=O)c1ccc(-c2ccc(/C=N/NC(=O)c3cncc(Br)c3)o2)cc1	Vif inh 58 (no result: SR-BI uptake up, SR-BI DiI inh)
CCCCN1CC(COCc2ccccc2)Oc2cccc(NCc3cc(OC)c(OC)c(OC)c3)c2S1(=O)=O (stereo not given)	none (no result: NTR1 ag, SR-BI uptake up, V-ATPase pH, SR-BI DiI inh, Vif inh)
Cc1cccc(COc2ccccc2C(=O)NC2CCC(O)CC2)c1 (stereo not given)	none
Cc1cc(N2CCN(CC(C)(C)O)C[C@H]2C)ccc1N1CCN(Cc2ccccc2)[C@@H](C)C1	none (no result: NTR1 ag, SR-BI uptake up, V-ATPase pH, SR-BI DiI inh, Vif inh)
CCN(CC)C(=O)c1cccc(NC(=O)c2cc(-c3ccccn3)nc3ccccc23)c1	SR-BI DiI inh 75.5
COC(=O)[C@]12C[C@H](CC(=O)NCCC(C)C)C(=O)N(Cc3ccc4c(c3)OCO4)C1=C[C@H](COCc1ccccc1)O[C@@H]2C	none (no result: NTR1 ag, SR-BI uptake up, V-ATPase pH, SR-BI DiI inh, Vif inh)
CN1CCN(C(=O)c2c(O)c3cccc4c3n(c2=O)CC4)CC1	none (no result: SR-BI uptake up, SR-BI DiI inh)
COc1ccc(NC(=O)c2ccc(NC(=O)c3ccco3)cc2)c(OC)c1	SR-BI DiI inh 81.5
Cc1cc2ccccn2c1C(=O)c1ccc([N+](=O)[O-])o1	V-ATPase pH 11.3
CCOc1ccc(C(=O)Nc2cccc(-c3ccc(N4CCOCC4)nn3)c2)cc1OCC	SR-BI DiI inh 89.9
CC(=O)Nc1ccc(S(=O)(=O)NCC(=O)Nc2ccc3c(c2)OCO3)cc1	none
CCCC#C/C(CCC)=C1\c2ccccc2C(=O)N1c1ccccc1	none (no result: NTR1 ag, SR-BI uptake up, V-ATPase pH, SR-BI DiI inh, Vif inh)
COc1cc(NC(=O)c2ccccc2Cl)ccc1NC(=O)c1ccco1	SR-BI DiI inh 81.2
O=C(c1cc([N+](=O)[O-])ccc1N1CCCCC1)N1CCc2ccccc21	SR-BI DiI inh 75.6
COC(=O)N/N=C/c1ccccc1OCc1ccccc1	none
Cc1onc(-c2ccccc2Cl)c1-c1nc(-c2ccncc2)no1	V-ATPase pH 21 (no result: CaV13 ICDI inh)
COC(=O)c1cn(NC(=O)Cc2ccccc2OC)c(=O)c2ccccc12	none
Cc1ccc(C(=O)c2cc([N+](=O)[O-])ccc2N2CCCCC2)c(C)c1	SR-BI DiI inh 74.9
CN(C(=O)COc1ccc(Cl)cc1Br)C1CCCCC1	none
Cc1onc(-c2ccccc2Cl)c1C(=O)Nc1sc2c(c1C(N)=O)CCC(C)C2 (stereo not given)	SR-BI DiI inh 73.5
COc1ccc(/C(N)=N/OC(=O)CN(C)S(=O)(=O)c2ccccc2)cc1	none
COc1ccc2cc(C(=O)N/N=C/c3sc4ccccc4c3O)ccc2c1	SR-BI DiI inh 96
COC(=O)c1ccccc1-c1c2ccc(=N)cc-2oc2cc(N)ccc12	V-ATPase pH 454.2, SR-BI DiI inh 76.6
Cc1cc(=O)oc2cc(OCC(=O)N3CCN(C(=O)C4COc5ccccc5O4)CC3)ccc12 (stereo not given)	SR-BI DiI inh 88
CCOC(=O)C(NC(=O)c1ccc(OC)cc1)(OCC1(CC)COC1)C(F)(F)F (stereo not given)	none (no result: CaV13 ICDI inh)
CCCN(CC(=O)Nc1cc(Cl)ccc1Cl)C(=O)c1ccccc1SCC(=O)N1CCCC1	none
COc1cc(OC)cc(C(=O)Nc2ccc(N3CCN(C(=O)c4cccs4)CC3)cc2)c1	none (no result: CaV13 ICDI inh)
C=CCNc1sc(C(=O)c2ccccc2)c(N)c1-c1nc2ccccc2s1	SR-BI DiI inh 90.9 (no result: CaV13 ICDI inh)
C/C(=N/NC(=O)c1cccs1)c1c(C)[nH]n(-c2nc3ccccc3s2)c1=O	SR-BI DiI inh 107
Cc1cccc(Nc2nnc(-c3ccc(N4CCOCC4)c([N+](=O)[O-])c3)c3ccccc23)c1	SR-BI DiI inh 72.5
O=C(C1CCCN(c2ncnc3c2nc2n3CCCCC2)C1)N1CCN(c2cccc(Cl)c2)CC1 (stereo not given)	none
O=C(CC12CC3CC(CC(C3)C1)C2)NCc1ccc(F)cc1	SR-BI DiI inh 83
COc1ccc(CCNC(=O)COC(=O)c2ccc(N3CCCC3=O)cc2)cc1OC	none
O=C(NCCC(=O)N1CCN(S(=O)(=O)c2ccccc2Cl)CC1)Nc1ccccc1	none
C=CCOc1ccccc1CN1CCCCCC1	none
COCCCNC(=O)C[C@H]1C[C@@]2(C(=O)OC)C(=C[C@H](COCc3ccccc3)O[C@@H]2C)N(Cc2ccc3c(c2)OCO3)C1=O	none (no result: NTR1 ag, SR-BI uptake up, V-ATPase pH, SR-BI DiI inh, Vif inh)
Clc1ccccc1-c1nc(-c2ccncc2)no1	none
COc1ccc(NC(=O)c2cccs2)cc1	V-ATPase pH 21.3 (no result: CaV13 ICDI inh)
O=C(CSc1nncs1)NCc1ccc(F)cc1	Vif inh 51 (no result: SR-BI uptake up, SR-BI DiI inh)
COc1cc(C(=O)NCC2CCCO2)ccc1OCc1ccc(Cl)cc1 (stereo not given)	none
COc1cc(/C=N\NC(=O)c2ccc(-c3ccccc3)cc2)cc(OC)c1O	SR-BI DiI inh 92
CC(C)c1cc(-c2cc(-c3ccccc3)on2)nc(NC2CCCC2)n1	SR-BI DiI inh 75
CCCOc1ccc(NC(=O)C2CC(=O)N/C(=N/N=C(C)/C=C/c3ccc(N(C)C)cc3)S2)cc1 (stereo not given)	SR-BI DiI inh 82
CCN(CC)c1ccc(/C=N/NC(=O)c2cccc(S(=O)(=O)N3CCOCC3)c2)c(O)c1	SR-BI DiI inh 113.7
O=C(CCCn1c(=O)c2sccc2n(Cc2cc(=O)n3ccccc3n2)c1=O)NCc1ccco1	CaV13 ICDI inh active
COc1cc(OC)c(C(=O)Nc2cccnc2)cc1OC	none
COc1ccccc1/C=N/NC(=O)c1cccc2ccccc12	SR-BI DiI inh 77
C[C@@H](NC(=O)c1[nH]cnc1C(=O)Nc1ccon1)c1ccccc1	none
Cc1cccc(C)c1NC(=O)C1CCN(S(C)(=O)=O)CC1	none
COc1ccc(OCC(=O)Nc2cc3c(cc2C(=O)O)OCCCO3)cc1	Vif inh 52
Nc1ccc(C(=O)N/N=C\c2ccc(OC(=O)c3ccccc3Cl)cc2)cc1	none
COc1ccc(OC)c(NC(=O)c2cc(-c3cc(C)ccc3O)n[nH]2)c1	SR-BI DiI inh 76
CN(C)c1ccc(C=C(C#N)C(=O)c2ccccc2)cc1Br	none (no result: NTR1 ag, SR-BI uptake up, V-ATPase pH, SR-BI DiI inh)
CCCOC(=O)C[N+](C)(C)CCOC1CC2CCC1(C)C2(C)C (stereo not given)	Vif inh 63.3
COc1cc(NC(=O)c2ccc(Cl)cc2Cl)ccc1-c1cc2ccccc2oc1=O	SR-BI DiI inh 83.9
Cc1cc(=O)oc2cc(OCC(=O)N3CCCc4ccccc43)ccc12	none (no result: CaV13 ICDI inh)
CC1=CC(=O)C=C(C)C1=NOS(=O)(=O)c1ccccc1	SR-BI DiI inh 111.6 (no result: NTR1 ag)
CCOc1cc(/C=N/NC(=O)c2ccc(N(C)S(=O)(=O)c3ccccc3)cc2)ccc1OC	SR-BI DiI inh 73
CC(/C=C/c1ccccc1)=N\NC(N)=S	SR-BI DiI inh 77

Screens: PubChem BioAssay, several laboratories
